The source of these data is ChEMBL document CHEMBL1134668, “Hydrazinonaphthalene and azonaphthalene thrombopoietin mimics are nonpeptidyl promoters of megakaryocytopoiesis” (J Med Chem, 2001).

A short description of experiment [1]: Effective concentration (EC50) required to inhibit CD34 cell differentiation. It is filed as functional. To be noted: Homo sapiens. In a few lines: (§1)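 Human bone marrow CD34+ cells from light density marrow cells (2 × 10^6 cells/mL) in IMDM with 20% v/v FCS and rhSCF 100 ng/mL, cultured with sample or TPO (maximal 100 ng/mL) for 10 days at 5% CO2 and 4% O2. Stained with FITC-anti-CD41 and FITC-anti-IgG1 isotype control, formaldehyde-fixed, flow cytometry; %CD41 = CD41 positive minus isotype positive.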

Experiment [2] has as its target T1, Thrombopoietin receptor (Homo sapiens) (UniProt P40238).
T1 sequence (whole entry): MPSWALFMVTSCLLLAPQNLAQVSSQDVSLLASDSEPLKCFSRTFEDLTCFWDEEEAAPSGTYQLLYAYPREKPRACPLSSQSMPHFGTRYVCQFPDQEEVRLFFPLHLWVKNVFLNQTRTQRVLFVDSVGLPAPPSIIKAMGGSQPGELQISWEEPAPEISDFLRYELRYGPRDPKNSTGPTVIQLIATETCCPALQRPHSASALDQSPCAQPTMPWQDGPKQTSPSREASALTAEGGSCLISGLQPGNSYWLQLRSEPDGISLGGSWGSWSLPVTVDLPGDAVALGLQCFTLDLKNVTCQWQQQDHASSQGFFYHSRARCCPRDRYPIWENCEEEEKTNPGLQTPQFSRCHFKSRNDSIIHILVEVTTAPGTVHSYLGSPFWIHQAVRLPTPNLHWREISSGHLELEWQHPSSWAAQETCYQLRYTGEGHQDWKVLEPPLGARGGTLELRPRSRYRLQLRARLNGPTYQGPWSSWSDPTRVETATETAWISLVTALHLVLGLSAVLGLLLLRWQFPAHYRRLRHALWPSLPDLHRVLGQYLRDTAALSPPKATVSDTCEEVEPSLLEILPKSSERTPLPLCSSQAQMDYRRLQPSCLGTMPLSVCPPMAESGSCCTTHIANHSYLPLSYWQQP
The experiment in a line: Thrombopoietin luciferase activity in BAF-3 cells. It is filed as cell-based. To be noted: BaF3.

Experiment [3] in a line: Compound tested for UT7/TPO cell proliferation activity (%TPO) using proliferation assay. The class given is functional, Homo sapiens. In a few lines: (§2)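 UT7/TPO cells kept in IMDM/10% FBS/glutamine plus rhTPO, starved overnight without TPO. Cells (0.2 × 10^6/mL) in starving medium incubated with compounds (0.32% DMSO final) or rhTPO, 37 °C, 5% CO2, 72 h. Pellet DNA content read by BrdU kit. Mean value over control as % of maximal-TPO response, duplicates, plotted vs concentration for EC50.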

The target in experiment [4] is T2, Thrombopoietin receptor (Homo sapiens, UniProt P40238).
T2 sequence (P40238 whole entry): T1 sequence (whole entry)
The experiment in a line: Effective concentration for thrombopoietin luciferase activity was determined in BAF-3 cells. The class given is cell-based, BaF3.

Experiment [5] in a line: Compound tested for CD34+ cell differentiation activity (%TPO) using CD34+ differentiation assay. The class given is functional, Homo sapiens. In a few lines: as §1
Experiment [6] can be described thus: Effective concentration required to inhibit UT7/TPO cell proliferation was determined. It is filed as functional, cell-based. Particulars: Homo sapiens. In a few lines: as §2

A word on the EC50: it is the midpoint of the concentration-response curve. A low value points to greater potency. Take `Cc1ccc(-n2[nH]c(C)c(/N=N/c3c(O)cc(S(=O)(=O)O)c4ccccc34)c2=O)cc1C`: the EC50 in experiment [1] was 200 nM; in experiment [4] it was 40 nM. In addition, the Efficacy in experiment [2] turned out to be 100%; in experiment [3] it was 90%; in experiment [5], 100%.

Take `Cc1[nH]n(-c2cccc(Cl)c2)c(=O)c1/N=N/c1c(O)cc(S(=O)(=O)O)c2ccccc12`: the Efficacy in experiment [2] turned out to be 34%; in experiment [3] it was 45%. In addition, the results for the EC50 in experiment [6] and in experiment [4] were 500 nM and 2000 nM, respectively.

Consider `Cc1[nH]n(-c2ccc(C(C)(C)C)cc2)c(=O)c1/N=N/c1c(O)cc(S(=O)(=O)O)c2ccccc12`, for which the EC50 in experiment [1] was 30 nM; in experiment [4], 20 nM. For the same molecule, in experiment [2], the Efficacy amounted to 86%. For the same molecule, the TPO in experiment [3] and in experiment [5] was 100% throughout.

Take `Cc1[nH]n(-c2ccc(Cl)cc2)c(=O)c1/N=N/c1c(O)cc(S(=O)(=O)O)c2ccccc12`: the results for the Efficacy in experiment [2] and in experiment [3] were 47% and 75%, respectively. Moreover, the EC50 in experiment [4] was 2000 nM.

As for `Cc1[nH]n(-c2cccc(C(F)(F)F)c2)c(=O)c1/N=N/c1c(O)cc(S(=O)(=O)O)c2ccccc12`, the figures for the EC50 in experiment [1] and in experiment [4] were 100 nM and 40 nM, respectively. Besides, the results for the Efficacy in experiment [2] and in experiment [5] were 62% and 95%, respectively.

Regarding `Cc1[nH]n(-c2ccc(Cl)c(Cl)c2)c(=O)c1/N=N/c1c(O)cc(S(=O)(=O)O)c2ccccc12`, the Efficacy turned out to be 67% in experiment [2] and 70% in experiment [3]. Further, the EC50 in experiment [4] worked out at 200 nM.

Take `Cc1[nH]n(-c2ccc(I)cc2)c(=O)c1/N=N/c1c(O)cc(S(=O)(=O)O)c2ccccc12`: the figures for the Efficacy in experiment [2], in experiment [3] and in experiment [5] were 81%, 100% and 60%, respectively. In experiment [4], this molecule yielded an EC50 of 300 nM.
